Test results from ChEMBL document CHEMBL5357047, “The development of thymol-isatin hybrids as broad-spectrum antibacterial agents with potent anti-MRSA activity” (RSC Med Chem, 2024).
Values after ≈ are worked out from the molar mass of the structure shown. Active and inactive are the calls of the source. The calls are words filed in the database; no cut-off is given here.

Legend:
[1] = system: Staphylococcus epidermidis; assay: Antibacterial activity against Staphylococcus epidermidis MTCC 435 assessed as inhibition of bacterial growth at 50 uM measured after 48 hrs by agar well diffusion method; type: functional; details: read-out: IZ
[2] = system: Staphylococcus aureus; assay: Antibacterial activity against clinically isolated Methicillin-resistant Staphylococcus aureus assessed as inhibition of bacterial growth at 50 uM measured after 48 hrs by agar well diffusion method; type: functional; details: read-out: IZ
[3] = system: Enterococcus faecalis; assay: Antibacterial activity against clinically isolated Enterococcus faecalis RBRJ015 assessed as inhibition of bacterial growth at 50 uM measured after 48 hrs by agar well diffusion method; type: functional; details: read-out: IZ
[4] = system: Klebsiella pneumoniae; assay: Antibacterial activity against Klebsiella pneumoniae MTCC 109 assessed as inhibition of bacterial growth at 50 uM measured after 48 hrs by agar well diffusion method; type: functional; details: read-out: IZ
[5] = system: Klebsiella pneumoniae; assay: Antibacterial activity against clinically isolated Klebsiella pneumoniae RBRJ019 assessed as inhibition of bacterial growth at 50 uM measured after 48 hrs by agar well diffusion method; type: functional; details: read-out: IZ
[6] = system: Escherichia coli; assay: Antibacterial activity against Escherichia coli MTCC 119 assessed as inhibition of bacterial growth at 50 uM measured after 48 hrs by agar well diffusion method; type: functional; details: read-out: IZ
[7] = system: Escherichia coli; assay: Antibacterial activity against clinically isolated Escherichia coli RBRJ005 assessed as inhibition of bacterial growth at 50 uM measured after 48 hrs by agar well diffusion method; type: functional; details: read-out: IZ
[8] = system: Enterobacter cloacae; assay: Antibacterial activity against clinically isolated Enterobacter cloacae RBRJ017 assessed as inhibition of bacterial growth at 50 uM measured after 48 hrs by agar well diffusion method; type: functional; details: read-out: IZ
[9] = system: Acinetobacter baumannii; assay: Antibacterial activity against clinically isolated Acinetobacter baumannii RBRJ027 assessed as inhibition of bacterial growth at 50 uM measured after 48 hrs by agar well diffusion method; type: functional; details: read-out: IZ
[10] = system: Pseudomonas aeruginosa; assay: Antibacterial activity against Pseudomonas aeruginosa MTCC 424 assessed as inhibition of bacterial growth at 50 uM measured after 48 hrs by agar well diffusion method; type: functional; details: read-out: IZ
[11] = system: Staphylococcus aureus; assay: Antibacterial activity against clinically isolated Staphylococcus aureus RBRJ010 assessed as inhibition of bacterial growth measured after 48 hrs by broth microdilution method; type: functional
[12] = system: Staphylococcus epidermidis; assay: Antibacterial activity against Staphylococcus epidermidis MTCC 435 assessed as inhibition of bacterial growth measured after 48 hrs by broth microdilution method; type: functional
[13] = system: Staphylococcus aureus; assay: Bactericidal activity against Staphylococcus aureus MTCC 740 assessed as inhibition of bacterial growth measured after 48 hrs by agar plate method; type: functional
How it was run: (§1)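 MBC: aliquots from microdilution wells without colour change subcultured on drug-free Mueller Hinton agar, 48 h at 37 °C aerobically. MBC is the lowest concentration with no visible growth. Triplicate.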

[14] = system: Staphylococcus aureus; assay: Bactericidal activity against clinically isolated Methicillin-resistant Staphylococcus aureus assessed as inhibition of bacterial growth measured after 48 hrs by agar plate method; type: functional
[15] = system: Staphylococcus aureus; assay: Bactericidal activity against Methicillin-resistant Staphylococcus aureus ATCC 33591 assessed as inhibition of bacterial growth measured after 48 hrs by agar plate method; type: functional; how it was run: as §1
[16] = Cytotoxicity against mouse L929 cells assessed as reduction in cell viability measured after 72 hrs by MTT assay; type: toxicity, cell-based
How it was run: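 L929 cells (ATCC) grown in DMEM with 10% FBS and penicillin/streptomycin at 37 °C, 5% CO2; seeded at 5 × 10^3 cells per well and exposed to serial dilutions for 72 h, paclitaxel as positive control. MTT (5 mg mL−1), formazan dissolved in DMSO, absorbance at 490 nm; viability relative to control after blank subtraction; IC50 in μM.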

[17] = system: Staphylococcus aureus; assay: Disruption of biofilms against 48 hrs preformed Methicillin-resistant Staphylococcus aureus assessed as eradication of biofilms measured after 24 hrs by crystal violet staining method; type: functional
How it was run: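 MRSA (1 × 10^5 CFU mL−1, diluted 1:100) grown 48 h at 37 °C in tryptone soy broth with 3% glucose. […] Saline wash, 95% ethanol fixation 30 min, 0.1% crystal violet 30 min at 25 °C, elution with 95% ethanol, OD 545 nm. MBEC determined. Triplicate.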

[18] = system: Staphylococcus aureus; assay: Anti-biofilm activity against Methicillin-resistant Staphylococcus aureus assessed as biofilm substrate coverage at 1XMIC measured after 48 hrs by crystal violet staining based phase contrast microscopy (reference value: 81.43+/-3.57%); type: functional
[19] = system: Staphylococcus aureus; assay: Anti-biofilm activity against Methicillin-resistant Staphylococcus aureus assessed as reduction in integrated density of biofilms at 1/2 to 2XMIC measured after 48 hrs by Syto-9 staining based fluorescence microscopy; type: functional, organism-based
How it was run: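 After PBS washes, stained with SYTO-9 ([…]) 15 min at 25 °C and imaged by fluorescence microscopy (excitation 480 nm). Integrated density quantified from images. Triplicate, mean ± SD.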

[20] = target: T1, 4,4'-diapophytoene synthase (Staphylococcus aureus) (UniProt A9JQL9); assay: Inhibition of CrtM in Methicillin-resistant Staphylococcus aureus assessed as inhibition of staphyloxanthin production at 1/4 to 1/16XMIC measured after 48 hrs
T1 sequence (whole entry): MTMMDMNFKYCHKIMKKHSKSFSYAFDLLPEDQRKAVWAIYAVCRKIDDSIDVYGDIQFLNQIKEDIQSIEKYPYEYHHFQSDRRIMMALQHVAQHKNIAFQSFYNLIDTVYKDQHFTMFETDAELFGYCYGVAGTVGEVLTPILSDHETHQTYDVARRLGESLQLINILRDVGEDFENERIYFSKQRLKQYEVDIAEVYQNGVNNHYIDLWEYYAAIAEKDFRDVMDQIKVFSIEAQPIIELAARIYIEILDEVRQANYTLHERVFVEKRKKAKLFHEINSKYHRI

[21] = target: T1, 4,4'-diapophytoene synthase (Staphylococcus aureus); assay: Inhibition of CrtM in Methicillin-resistant Staphylococcus aureus assessed as inhibition of staphyloxanthin production by measuring reduction in 4,4'-diaponeurosporene level at 1/4XMIC measured after 24 hrs by spectroscopic analysis
How it was run: (§2)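 Cells pelleted, PBS-washed, extracted overnight in methanol at 37 °C. Supernatant absorbance read at 462 nm (staphyloxanthin), 286 nm (4,4′-diapophytoene), 435 nm (4,4′-diaponeurosporene) or 455 nm (4,4′-diaponeurosporenic acid). % inhibition = (control − treated)/control × 100.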

[22] = target: T1, 4,4'-diapophytoene synthase (Staphylococcus aureus); assay: Inhibition of CrtM in Methicillin-resistant Staphylococcus aureus assessed as reduction in staphyloxanthin level at 1/4XMIC measured after 24 hrs by spectroscopic analysis; how it was run: as §2
[23] = Toxicity against Galleria mellonella assessed as survival rate of larva at 20 mg/kg measured every 12 hrs for 120 hrs; type: organism-based; details: in vivo
How it was run: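 Uninfected Galleria mellonella larvae (0.2–0.4 g, 10 per group) given 20 mg kg−1. Controls: untreated, PBS, and PBS + 2% DMSO vehicle. Held at 37 °C and monitored every 12 h for 120 h; larvae that were black and unresponsive counted dead. Percentage survival plotted.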

[24] = system: Staphylococcus aureus; assay: Antibacterial activity against Methicillin-resistant Staphylococcus aureus infected in Galleria mellonella assessed as larva's survial rate at 2.5 mg/kg measured after 24 to 48 hrs; type: functional; details: time 24-48 hrs
How it was run: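 Galleria mellonella larvae (0.2–0.4 g, 10 per group) injected in the last proleg with MRSA at 5 × 10^8 ± 0.2 cells per larva, then given 2.5, 5 or 10 mg kg−1. Controls: untreated, PBS, and PBS + 2% DMSO vehicle. Held at 37 °C and checked every 12 h; larvae that were black and unresponsive counted dead. Bacterial burden by CFU at 0, 24 and 48 h.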

Structure (SMILES): Cc1ccc(C(C)C)c(OCc2cn(CCCN3C(=O)C(=O)c4ccccc43)nn2)c1
- zone of inhibition at 50 µM [1]: 25.5 mm
- zone of inhibition at 50 µM [2]: 28.8 mm
- zone of inhibition at 50 µM [3]: 20.2 mm
- zone of inhibition at 50 µM [4]: 21.4 mm
- zone of inhibition at 50 µM [5]: 20.2 mm
- zone of inhibition at 50 µM [6]: 22.1 mm
- zone of inhibition at 50 µM [7]: 19.3 mm
- zone of inhibition at 50 µM [8]: 19.2 mm
- zone of inhibition at 50 µM [9]: 18.3 mm
- zone of inhibition at 50 µM [10]: 22.3 mm
- MIC [11]: 1.9 µM (≈ 0.795 µg/mL)
- MIC [12]: 3.9 µM (≈ 1.63 µg/mL)
- MBC [13]: 3.9 µM (≈ 1.63 µg/mL)
- MBC [14]: 3.9 µM (≈ 1.63 µg/mL)
- MBC [15]: 7.8 µM (≈ 3.26 µg/mL)
- IC50 at 72 h [16]: 125 µM
- MBEC [17]: 7.8 µM
- Activity [18]: 5.11%
- Activity [19]: Active
- inhibition [20]: Dose-Dependent Effect
- inhibition [21]: 85%
- inhibition [22]: 86%
- survival at 120 h [23]: 90%
- Activity [24]: 80%
